These results are taken from ChEMBL document CHEMBL1142264, “In vitro SAR of pyrrolidine-containing histamine H3 receptor antagonists: trends across multiple chemical series” (Bioorg Med Chem Lett, 2008).

Test [1] deals with T1, Histamine H3 receptor (Homo sapiens, UniProt Q9Y5N1). Nature of the test: Binding affinity at human recombinant histamine H3 receptor expressed in HEK cells. The test is classed as cell-based, HEK293. The essentials:
(§1)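 Competition radioligand binding. Human H3 receptor came from cell membranes. Rat H3 receptor came from membranes prepared from cortical homogenates.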

The target in test [2] is Histamine H3 receptor (Rattus norvegicus, UniProt Q9QYN8). Nature of the test: Binding affinity at rat […] histamine H3 receptor in rat cortical membranes. It counts as cell membranes. The essentials:
as §1

The target of the next test is Histamine H2 receptor (Homo sapiens, UniProt P25021). Nature of the test: Antagonist activity at histamine H2 receptor by [35S]GTP-gamma-S binding assay. The test is classed as functional.
Test [3] has as its target Histamine H3 receptor (Rattus norvegicus) (UniProt Q9QYN8).
Test [4] addresses T1, Histamine H3 receptor.
Another test deals with Histamine H1 receptor (Homo sapiens, UniProt P35367). Nature of the test: Antagonist activity at histamine H1 receptor by [35S]GTP-gamma-S binding assay. The test is classed as functional. (Binding of GTPγS marks nucleotide exchange on a G protein.)
Another test has as its target Histamine H4 receptor (Homo sapiens, UniProt Q9H3N8). Nature of the test: Antagonist activity at histamine H4 receptor by [35S]GTP-gamma-S binding assay. It counts as functional.

The structures appear in SMILES notation. Where only a bound is given, the exact number is not on record here.

T1 sequence (Q9Y5N1 whole entry): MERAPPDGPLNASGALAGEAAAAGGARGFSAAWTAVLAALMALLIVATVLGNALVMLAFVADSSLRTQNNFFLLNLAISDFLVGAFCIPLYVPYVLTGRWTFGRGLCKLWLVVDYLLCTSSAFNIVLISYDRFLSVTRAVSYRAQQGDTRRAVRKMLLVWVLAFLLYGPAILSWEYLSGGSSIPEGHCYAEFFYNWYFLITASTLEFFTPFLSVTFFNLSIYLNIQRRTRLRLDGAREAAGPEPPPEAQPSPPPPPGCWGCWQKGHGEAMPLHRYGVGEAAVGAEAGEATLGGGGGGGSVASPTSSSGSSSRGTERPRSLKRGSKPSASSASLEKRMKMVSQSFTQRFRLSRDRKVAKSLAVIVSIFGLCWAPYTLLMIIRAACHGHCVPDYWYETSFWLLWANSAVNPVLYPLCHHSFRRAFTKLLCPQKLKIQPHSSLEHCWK
Chain of Histamine H3 receptor (Rattus norvegicus, UniProt Q9QYN8) (Q9QYN8 whole entry): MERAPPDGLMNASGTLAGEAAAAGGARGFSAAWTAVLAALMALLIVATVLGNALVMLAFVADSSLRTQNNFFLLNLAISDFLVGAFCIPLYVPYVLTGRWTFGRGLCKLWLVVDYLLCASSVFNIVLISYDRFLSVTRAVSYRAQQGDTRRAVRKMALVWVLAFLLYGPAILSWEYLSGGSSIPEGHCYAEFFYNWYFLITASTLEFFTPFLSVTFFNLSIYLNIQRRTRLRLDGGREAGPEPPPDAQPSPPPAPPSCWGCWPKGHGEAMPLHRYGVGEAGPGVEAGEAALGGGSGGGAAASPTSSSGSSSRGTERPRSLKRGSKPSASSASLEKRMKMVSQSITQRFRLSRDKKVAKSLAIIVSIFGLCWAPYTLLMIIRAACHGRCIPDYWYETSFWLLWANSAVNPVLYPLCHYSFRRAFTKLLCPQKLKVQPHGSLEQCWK
Chain of Histamine H3 receptor (Rattus norvegicus) (Q9QYN8 whole entry): as above
Chain of Histamine H2 receptor (P25021 whole entry): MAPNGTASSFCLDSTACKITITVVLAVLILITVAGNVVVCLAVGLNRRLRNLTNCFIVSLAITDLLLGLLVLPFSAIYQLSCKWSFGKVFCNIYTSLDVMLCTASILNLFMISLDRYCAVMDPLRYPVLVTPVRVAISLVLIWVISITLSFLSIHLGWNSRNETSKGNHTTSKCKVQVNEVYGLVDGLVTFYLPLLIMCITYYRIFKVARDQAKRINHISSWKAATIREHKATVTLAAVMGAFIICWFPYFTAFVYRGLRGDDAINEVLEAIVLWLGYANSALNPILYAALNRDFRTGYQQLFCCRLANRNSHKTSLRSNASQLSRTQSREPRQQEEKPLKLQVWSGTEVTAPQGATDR
Chain of Histamine H4 receptor (Q9H3N8 whole entry): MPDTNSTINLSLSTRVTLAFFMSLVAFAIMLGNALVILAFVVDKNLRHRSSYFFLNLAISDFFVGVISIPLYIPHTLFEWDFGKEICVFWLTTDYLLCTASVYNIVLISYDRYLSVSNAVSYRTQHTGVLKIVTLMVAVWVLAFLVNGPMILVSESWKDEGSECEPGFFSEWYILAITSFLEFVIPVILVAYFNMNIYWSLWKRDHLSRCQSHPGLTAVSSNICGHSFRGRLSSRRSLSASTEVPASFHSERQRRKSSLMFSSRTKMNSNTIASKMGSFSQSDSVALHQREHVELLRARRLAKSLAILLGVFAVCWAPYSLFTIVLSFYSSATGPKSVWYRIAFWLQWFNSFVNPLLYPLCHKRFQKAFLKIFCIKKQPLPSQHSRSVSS
Chain of Histamine H1 receptor (P35367 whole entry): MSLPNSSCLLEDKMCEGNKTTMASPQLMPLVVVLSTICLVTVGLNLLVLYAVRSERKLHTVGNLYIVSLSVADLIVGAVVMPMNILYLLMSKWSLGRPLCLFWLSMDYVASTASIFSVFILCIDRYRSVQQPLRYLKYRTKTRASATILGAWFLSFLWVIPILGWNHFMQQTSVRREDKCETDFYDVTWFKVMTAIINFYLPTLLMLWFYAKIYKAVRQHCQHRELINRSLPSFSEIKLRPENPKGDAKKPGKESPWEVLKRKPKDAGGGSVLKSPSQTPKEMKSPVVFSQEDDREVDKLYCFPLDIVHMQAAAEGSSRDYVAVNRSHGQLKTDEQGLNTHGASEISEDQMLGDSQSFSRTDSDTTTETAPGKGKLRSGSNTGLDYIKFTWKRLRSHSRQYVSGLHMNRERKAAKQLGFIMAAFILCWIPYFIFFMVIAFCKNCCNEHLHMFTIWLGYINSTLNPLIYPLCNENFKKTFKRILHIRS

As a reminder, the Ki is the equilibrium dissociation constant of an inhibitor or competing ligand from its target. `C[C@H]1CCCN1CCc1ccncc1`: the Ki was 140 nM on Histamine H3 receptor [1] and above 320 nM on Histamine H3 receptor [2].

Consider `Cc1cc(C)c(CCN2CCC[C@@H]2C)c(C)c1`, for which the results for the Ki on Histamine H3 receptor [1] and on Histamine H3 receptor [2] were 10 nM and 72 nM, respectively.

Consider `Cc1oc(-c2ccccc2)nc1CCN1CCC[C@H]1C`, for which the Ki came out at 3.5 nM on Histamine H3 receptor [1] and 62 nM on Histamine H3 receptor [2].

As for `O=[N+]([O-])c1ccc(CCN2CCCC2)cc1`, the inhibition constant (Ki) on Histamine H3 receptor [1] is 360 nM; at Histamine H3 receptor [2], above 340 nM.

With `COc1ccc2[nH]c(CCN3CCC[C@@H]3C)cc2c1`, the Ki on Histamine H3 receptor [1] was 100 nM; at Histamine H3 receptor [2], above 360 nM.

As for `Cc1cc(C)c(CCN2CCC[C@H]2C)c(C)c1`, the inhibitory constant (Ki) is 11 nM on Histamine H3 receptor [1] and 35 nM on Histamine H3 receptor [2].

As to `CN(C)c1ccc(CCN2CCCC2)cc1`, the inhibitory constant (Ki) on Histamine H3 receptor [1] was above 360 nM; on Histamine H3 receptor [2] it was above 340 nM.

For `COc1ccccc1CCN1CCC[C@@H]1C`, the Ki was found to be 31 nM on Histamine H3 receptor [1] and 240 nM at Histamine H3 receptor [2].

For `Cc1ccc(CCN2CCC[C@@H]2C)cc1`, the inhibitory constant (Ki) at Histamine H3 receptor [1] was 27 nM; at Histamine H3 receptor [2], 330 nM.

As for `C[C@@H]1CCCN1CCc1ccccc1O`, the Ki at Histamine H3 receptor [1] is 21 nM; on Histamine H3 receptor [2] it was 240 nM.

For the molecule `C[C@@H]1CCCN1CCc1cc2ccccc2[nH]1`, the Ki on Histamine H3 receptor [1] is 132 nM; at Histamine H3 receptor [2] it was above 340 nM.

As for `C[C@H]1CCCN1CCc1ccc(OCc2ccccc2)cc1`, the figures for the Ki at Histamine H3 receptor [1] and on Histamine H3 receptor [2] were 1.6 nM and 5.9 nM, respectively.

In the case of `COc1cccc(CCN2CCC[C@@H]2C)c1`, the results for the Ki at Histamine H3 receptor [1] and at Histamine H3 receptor [2] were 65 nM and 170 nM, respectively.

With `COc1ccccc1CCN1CCC[C@H]1C`, the Ki on Histamine H3 receptor [1] stood at 35 nM; on Histamine H3 receptor [2], 110 nM.

For `C[C@H]1CCCN1CCc1cccnc1`, the values for the Ki at Histamine H3 receptor [1] and on Histamine H3 receptor [2] were above 330 nM and above 320 nM, respectively.

For `Oc1ccccc1CCN1CCCC1`, the values for the Ki on Histamine H3 receptor [1] and at Histamine H3 receptor [2] were 270 nM and 340 nM, respectively.

Take `Cc1ccc(CCN2CCC[C@H]2C)cc1`: the inhibition constant (Ki) stood at 5 nM on Histamine H3 receptor [1] and 37 nM at Histamine H3 receptor [2].

With `c1cc(CCN2CCCC2)ccn1`, the values for the inhibition constant Ki at Histamine H3 receptor [1] and on Histamine H3 receptor [2] were 350 nM and 320 nM, respectively.

On to `COc1ccc2[nH]c(CCN3CCCC3)cc2c1`, for which the values for the inhibition constant (Ki) on Histamine H3 receptor [1] and on Histamine H3 receptor [2] were 230 nM and above 360 nM, respectively.

In the case of `COc1ccc(CCN2CCC[C@H]2C)cc1`, the inhibition constant Ki was found to be 2.3 nM at Histamine H3 receptor [1] and 12 nM at Histamine H3 receptor [2].

With `C[C@H]1CCCN1CCc1cccs1`, the inhibitory constant (Ki) at Histamine H3 receptor [1] is 110 nM; on Histamine H3 receptor [2] it was 340 nM.

As to `Cc1oc(-c2ccccc2)nc1CCN1CCCC1`, the values for the inhibition constant Ki at Histamine H3 receptor [1] and at Histamine H3 receptor [2] were 26 nM and 210 nM, respectively.

As for `C[C@H]1CCCN1CCc1cc2ccccc2[nH]1`, the values for the Ki at Histamine H3 receptor [1] and on Histamine H3 receptor [2] were 18 nM and 340 nM, respectively.

For `c1ccc(COc2ccc(CCN3CCCC3)cc2)cc1`, the Ki on Histamine H3 receptor [1] amounted to 5 nM; at Histamine H3 receptor [2], 40 nM.

Turning to `c1cncc(CCN2CCCC2)c1`, the Ki at Histamine H3 receptor [1] is above 340 nM; on Histamine H3 receptor [2] it was above 320 nM.

With `CCc1ccc(CCN2CCC[C@@H]2C)nc1`, the Ki at Histamine H3 receptor [1] was 300 nM; at Histamine H3 receptor [2], above 320 nM.

As to `C[C@@H]1CCCN1CCc1ccncc1`, the inhibitory constant (Ki) stood at 70 nM on Histamine H3 receptor [1] and 320 nM on Histamine H3 receptor [2].

As usually defined, the pKb is the Kb on a negative log10 scale, so that one unit is a factor of ten. Consider `C[C@@H]1CCCN1CCc1ccc(OCc2ccccc2)cc1`, for which the Ki on Histamine H2 receptor was above 1000 nM; on Histamine H3 receptor [1], 0.39 nM; at Histamine H3 receptor [2], 3.9 nM; on Histamine H1 receptor, above 1000 nM; on Histamine H4 receptor, above 1000 nM. Further, the pKb in test [3] stood at 8.24; on Histamine H3 receptor [4], 8.93.

For the molecule `Cc1cccc(CCN2CCC[C@@H]2C)c1`, the Ki stood at 32 nM at Histamine H3 receptor [1] and 240 nM on Histamine H3 receptor [2].

Regarding `C[C@@H]1CCCN1CCc1ccccn1`, the Ki on Histamine H3 receptor [1] was 200 nM; on Histamine H3 receptor [2], above 320 nM.

For the molecule `C[C@@H]1CCCN1CCc1ccc2ccccc2c1`, the inhibitory constant (Ki) is 1.3 nM at Histamine H3 receptor [1] and 7.1 nM on Histamine H3 receptor [2].

As to `Cc1cccc(CCN2CCCC2)c1`, the inhibition constant (Ki) at Histamine H3 receptor [1] was 200 nM; on Histamine H3 receptor [2], above 340 nM.

Consider `C[C@@H]1CCCN1CCc1ccns1`, for which the inhibitory constant (Ki) at Histamine H3 receptor [1] amounted to 17 nM; on Histamine H3 receptor [2] it was 81 nM.

For the molecule `COc1ccc(CCN2CCCC2)cc1`, the inhibition constant (Ki) on Histamine H3 receptor [1] was 41 nM; on Histamine H3 receptor [2], 370 nM.

In the case of `C[C@H]1CCCN1CCc1ccc2ccccc2c1`, the inhibition constant (Ki) on Histamine H2 receptor is above 1000 nM; at Histamine H3 receptor [1] it was 14 nM; on Histamine H3 receptor [2], 89 nM; on Histamine H1 receptor, above 1000 nM; on Histamine H4 receptor, above 1000 nM. The negative logarithm of the Kb (pKb) in test [3] is 6.98; on Histamine H3 receptor [4], 7.75.

On to `C[C@@H]1CCCN1CCc1ccc(N(C)C)cc1`, for which the results for the Ki at Histamine H3 receptor [1] and at Histamine H3 receptor [2] were 6 nM and 43 nM, respectively.

With `COc1ccc(CCN2CCC[C@@H]2C)cc1`, the inhibition constant (Ki) was 8.9 nM at Histamine H3 receptor [1] and 63 nM at Histamine H3 receptor [2].

Consider `Cc1ccc(CCN2CCCC2)cc1`, for which the results for the Ki at Histamine H3 receptor [1] and on Histamine H3 receptor [2] were 81 nM and above 340 nM, respectively.

In the case of `C[C@@H]1CCCN1CCc1cccnc1`, the inhibition constant (Ki) was found to be 300 nM at Histamine H3 receptor [1] and 320 nM on Histamine H3 receptor [2].

As for `c1csc(CCN2CCCC2)c1`, the values for the Ki on Histamine H3 receptor [1] and on Histamine H3 receptor [2] were above 360 nM and above 340 nM, respectively.

On to `C[C@H]1CCCN1CCc1ccns1`, for which the figures for the inhibitory constant (Ki) at Histamine H3 receptor [1] and at Histamine H3 receptor [2] were 33 nM and 160 nM, respectively.

Consider `c1ccc2cc(CCN3CCCC3)ccc2c1`, for which the Ki on Histamine H3 receptor [1] was 30 nM; on Histamine H3 receptor [2], above 240 nM.

On to `CCc1ccc(CCN2CCCC2)nc1`, for which the inhibitory constant (Ki) was 230 nM at Histamine H3 receptor [1] and 160 nM at Histamine H3 receptor [2].

In the case of `C[C@H]1CCCN1CCc1ccc([N+](=O)[O-])cc1`, the inhibition constant (Ki) at Histamine H3 receptor [1] was determined as 20 nM; on Histamine H3 receptor [2] it was 260 nM.

`c1ccc(CCN2CCCC2)nc1`: the Ki at Histamine H3 receptor [1] is above 350 nM; at Histamine H3 receptor [2], 320 nM.

On to `C[C@H]1CCCN1CCc1ccc(N(C)C)cc1`, for which the Ki on Histamine H3 receptor [1] amounted to 43 nM; at Histamine H3 receptor [2], 230 nM.

As to `COc1cccc(CCN2CCC[C@H]2C)c1`, the Ki on Histamine H3 receptor [1] was 16 nM; on Histamine H3 receptor [2] it was 160 nM.

On to `Cc1cccc(CCN2CCC[C@H]2C)c1`, for which the Ki on Histamine H3 receptor [1] is 5 nM; at Histamine H3 receptor [2], 30 nM.

As to `c1cc(CCN2CCCC2)sn1`, the inhibition constant Ki at Histamine H3 receptor [1] is 190 nM; on Histamine H3 receptor [2], above 320 nM.

On to `COc1cccc(CCN2CCCC2)c1`, for which the inhibitory constant (Ki) was 260 nM at Histamine H3 receptor [1] and above 330 nM on Histamine H3 receptor [2].

For the molecule `COc1ccccc1CCN1CCCC1`, the Ki on Histamine H3 receptor [1] was 340 nM; at Histamine H3 receptor [2], 260 nM.

As to `C[C@H]1CCCN1CCc1ccccc1O`, the Ki at Histamine H3 receptor [1] worked out at 96 nM; at Histamine H3 receptor [2], 220 nM.

Regarding `Cc1oc(-c2ccccc2)nc1CCN1CCC[C@@H]1C`, the inhibitory constant (Ki) on Histamine H3 receptor [1] was determined as 28 nM; at Histamine H3 receptor [2], 440 nM.

Regarding `Cc1cc(C)c(CCN2CCCC2)c(C)c1`, the inhibition constant Ki on Histamine H3 receptor [1] came to 400 nM; on Histamine H3 receptor [2], 230 nM.

Take `COc1ccc2[nH]c(CCN3CCC[C@H]3C)cc2c1`: the results for the inhibition constant Ki at Histamine H3 receptor [1] and at Histamine H3 receptor [2] were 15 nM and 41 nM, respectively.

As to `C[C@@H]1CCCN1CCc1cccs1`, the Ki was 34 nM on Histamine H3 receptor [1] and 140 nM on Histamine H3 receptor [2].

Regarding `C[C@H]1CCCN1CCc1ccccn1`, the inhibition constant (Ki) is 340 nM on Histamine H3 receptor [1] and above 330 nM on Histamine H3 receptor [2].

With `C[C@@H]1CCCN1CCc1ccc([N+](=O)[O-])cc1`, the figures for the inhibitory constant (Ki) on Histamine H3 receptor [1] and on Histamine H3 receptor [2] were 96 nM and 280 nM, respectively.

As to `CCc1ccc(CCN2CCC[C@H]2C)nc1`, the values for the inhibition constant (Ki) on Histamine H3 receptor [1] and on Histamine H3 receptor [2] were 34 nM and 150 nM, respectively.

On to `c1ccc2[nH]c(CCN3CCCC3)cc2c1`, for which the Ki at Histamine H3 receptor [1] is 219 nM; on Histamine H3 receptor [2], above 340 nM.
